≈ marks a conversion by molar mass, not a printed value. Calls of active or inactive are those of the source. No cut-off for these calls is given here.

Results on four molecules are retold here after ChEMBL document CHEMBL4130494, “Crassiflorone derivatives that inhibit Trypanosoma brucei glyceraldehyde-3-phosphate dehydrogenase (TbGAPDH) and Trypanosoma cruzi trypanothione reductase (TcTR) and display trypanocidal activity” (Eur J Med Chem, 2017).

The target of data set [1] is Trypanothione reductase (Trypanosoma cruzi) (UniProt P28593). In words: Inhibition of Trypanosoma cruzi trypanothione reductase assessed as reduction in NADPH consumption at 5 uM using 100 uM trypanothione disulfide as substrate by spectrophotometric method relative to control. A digest of the protocol:
(§1)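 Recombinant TcTR (5–10 mU) at 25 °C in 40 mM HEPES, 1 mM EDTA, pH 7.5, 100 μM NADPH, 5% DMSO; started with trypanothione disulfide; NADPH consumption read at 340 nm; percentage inhibition calculated.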

For data set [2] the target is unchanged. In words: Inhibition of Trypanosoma cruzi trypanothione reductase assessed as reduction in NADPH consumption at 5 uM using 40 uM trypanothione disulfide as substrate by spectrophotometric method relative to control. An outline of the steps: as §1
For another data set, the target named is hERG (KCNH2) (Homo sapiens, UniProt Q12809). Nature of the data set: Inhibition of Tracer Red binding to human ERG expressed in membranes at 10 uM by fluorescence polarization assay relative to control. The conditions noted are these: membranes expressing human ERG, probe Tracer Red. A digest of the protocol:
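Fluorescence polarization displacement of a high-affinity red fluorescent tracer from hERG channel–containing membrane fraction.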

The target in the next data set is T1, CYP1A2 (Homo sapiens, UniProt P05177).
T1 sequence (P05177 whole entry): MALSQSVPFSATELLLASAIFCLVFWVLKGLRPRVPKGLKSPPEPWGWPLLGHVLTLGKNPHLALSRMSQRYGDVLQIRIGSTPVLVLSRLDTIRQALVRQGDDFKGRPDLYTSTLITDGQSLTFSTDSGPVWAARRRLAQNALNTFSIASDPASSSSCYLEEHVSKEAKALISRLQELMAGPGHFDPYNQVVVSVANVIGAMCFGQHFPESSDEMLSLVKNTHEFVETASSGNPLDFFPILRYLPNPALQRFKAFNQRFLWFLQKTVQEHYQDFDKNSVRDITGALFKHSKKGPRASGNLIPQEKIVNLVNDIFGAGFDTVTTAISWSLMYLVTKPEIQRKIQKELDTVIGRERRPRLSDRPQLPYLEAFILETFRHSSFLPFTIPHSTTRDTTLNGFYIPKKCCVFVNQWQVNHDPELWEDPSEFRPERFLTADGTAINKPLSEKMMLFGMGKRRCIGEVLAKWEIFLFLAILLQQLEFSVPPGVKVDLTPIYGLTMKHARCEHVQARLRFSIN
In words: Inhibition of human CYP1A2 at 10 uM by P450-Glo assay relative to control. Format: ADME. A digest of the protocol: (§2)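 P450-Glo luminescent platform: CYP action on each substrate generates light; decreased light taken as inhibition.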

The target of another data set is CYP2C9 (Homo sapiens, UniProt P11712). Nature of the data set: Inhibition of human CYP2C9 at 10 uM by P450-Glo assay relative to control. Format: ADME. A digest of the protocol:
as §2

The target of the next data set is CYP2C19 (Homo sapiens, UniProt P33261). In words: Inhibition of human CYP2C19 at 10 uM by P450-Glo assay relative to control. The format is ADME. An outline of the steps: as §2
Sequence of CYP2C19 (P33261 whole entry): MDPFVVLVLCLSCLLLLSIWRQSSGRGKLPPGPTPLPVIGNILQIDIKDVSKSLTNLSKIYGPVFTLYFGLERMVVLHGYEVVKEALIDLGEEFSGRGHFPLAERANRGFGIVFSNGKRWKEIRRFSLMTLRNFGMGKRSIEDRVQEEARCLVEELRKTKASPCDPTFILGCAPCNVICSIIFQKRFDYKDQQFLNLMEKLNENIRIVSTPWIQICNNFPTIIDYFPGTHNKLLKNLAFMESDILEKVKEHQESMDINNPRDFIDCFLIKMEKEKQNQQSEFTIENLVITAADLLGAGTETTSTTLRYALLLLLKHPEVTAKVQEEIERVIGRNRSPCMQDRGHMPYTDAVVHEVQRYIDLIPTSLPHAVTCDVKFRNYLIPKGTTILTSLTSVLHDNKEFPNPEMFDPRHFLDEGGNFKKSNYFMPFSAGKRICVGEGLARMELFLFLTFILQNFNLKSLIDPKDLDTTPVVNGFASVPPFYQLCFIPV
The target in another data set is CYP2D6 (Homo sapiens, UniProt P10635). Nature of the data set: Inhibition of human CYP2D6 at 10 uM by P450-Glo assay relative to control. Format: ADME. An outline of the steps:
as §2

Another data set has as its target CYP3A4 (Homo sapiens, UniProt P08684). Nature of the data set: Inhibition of human CYP3A4 at 10 uM by P450-Glo assay relative to control. Format: ADME. A digest of the protocol:
as §2

Data set [3] can be described thus: Cytotoxicity against human A549 cells assessed as cell growth at 10 uM by CellTiter-Glo assay relative to control. Format: cell-based. The conditions noted are these: read-out: Activity. A digest of the protocol: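 A549 cells; cellular ATP measured by CellTiter-Glo luminescence as a proxy for cell number; paclitaxel 10 μM as positive control.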
In general terms: Cellular ATP, detected with luciferase, serves as a proxy for viable cell number.

The subject of the next data set is 786-0. Nature of the data set: Cytotoxicity against human 786-O cells assessed as mitochondrial viability at 10 uM by CMXRos staining based high-content imaging analysis relative to control. Format: cell-based. To be noted: 786-0, 10 µM. A digest of the protocol: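 786-O cells kept in RPMI-1640 with 2 mM glutamine, 10% FCS, streptomycin and penicillin G; mitochondria of live cells stained with MitoTracker Red CMXRos and imaged by high-content imaging.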

Data set [4] concerns the target T2, Pteridine reductase 1 (Leishmania major) (UniProt Q01782).
T2 sequence (whole entry): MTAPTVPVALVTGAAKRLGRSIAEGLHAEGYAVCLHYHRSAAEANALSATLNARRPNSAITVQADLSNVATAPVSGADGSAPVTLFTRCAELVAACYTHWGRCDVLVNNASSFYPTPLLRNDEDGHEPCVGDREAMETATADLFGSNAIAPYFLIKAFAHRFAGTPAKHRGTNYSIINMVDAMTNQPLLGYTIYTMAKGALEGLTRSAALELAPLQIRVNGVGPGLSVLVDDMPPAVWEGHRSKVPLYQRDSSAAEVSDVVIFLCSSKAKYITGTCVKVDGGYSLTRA
Nature of the data set: Inhibition of Leishmania major pteridine reductase 1 assessed as reduction in conversion of dihydrobiopterin to tetrahydrobiopterin at 25 uM up to 50 mins in presence of NADPH by cytochrome c reduction coupled photometric assay relative to control.

Data set [5] addresses T3, Pteridine reductase, putative (Trypanosoma brucei) (UniProt Q581W1).
T3 sequence (whole entry): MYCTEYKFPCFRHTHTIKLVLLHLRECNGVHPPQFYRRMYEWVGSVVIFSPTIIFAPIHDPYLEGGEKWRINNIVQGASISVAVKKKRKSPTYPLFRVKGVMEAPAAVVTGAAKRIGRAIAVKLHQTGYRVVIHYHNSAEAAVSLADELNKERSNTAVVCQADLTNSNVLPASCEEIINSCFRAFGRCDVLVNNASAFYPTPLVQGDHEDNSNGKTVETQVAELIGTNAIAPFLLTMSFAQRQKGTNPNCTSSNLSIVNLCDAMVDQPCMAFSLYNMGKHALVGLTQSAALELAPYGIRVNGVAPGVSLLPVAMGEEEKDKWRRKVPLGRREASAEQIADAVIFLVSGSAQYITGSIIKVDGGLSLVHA
Nature of the data set: Inhibition of Trypanosoma brucei pteridine reductase 1 assessed as reduction in conversion of dihydrobiopterin to tetrahydrobiopterin at 25 uM up to 50 mins in presence of NADPH by cytochrome c reduction coupled photometric assay relative to control.

Data set [6] can be described thus: Solubility in PBS after overnight incubation by nephelometry. Format: physicochemical.
The nature of data set [7]: Solubility in pH 7.4 Hanks simulated body fluid after overnight incubation by nephelometry. Format: physicochemical.
Another data set has as its target Trypanothione reductase (Trypanosoma cruzi, UniProt P28593). In words: Inhibition of Trypanosoma cruzi trypanothione reductase assessed as reduction in NADPH consumption using varying levels of trypanothione disulfide as substrate by Lineweaver-Burk plot analysis. A digest of the protocol: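 Recombinant T. cruzi TR (5-10 mU) at 25 °C in 40 mM HEPES, 1 mM EDTA, pH 7.5, with 100 μM NADPH and 5% DMSO. Reaction started with TS2 and NADPH consumption followed at 340 nm. TS2 varied at 20, 40, 60, 100 and 200 μM without inhibitor and at two fixed inhibitor concentrations. Inhibition type read from Lineweaver-Burk plots. Ki fitted from direct plot by non-linear least squares. Inhibitor assays run at least in duplicate.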

Another data set has as its system Trypanosoma brucei. In words: Inhibition of Trypanosoma brucei glyceraldehyde-3-phosphate dehydrogenase at 10 uM using GAP as substrate in presence of NAD+ by spectrophotometric method relative to control. An outline of the steps: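 Recombinant TbGAPDH (200–300 μg protein) in 10 mM triethanolamine, 1.7 mM NaHCO3, 100 mM KCl, 5 mM MgSO4, 1 mM EDTA, pH 7.6, 25 °C, with 400 μM NAD+, 500 μM KH2PO4, 300 μM GAP; NAD+ reduction followed at 340 nm; inhibitors from DMSO stocks; triplicate; reported as percentage activity.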

Data set [8] deals with Trypanothione reductase (Trypanosoma cruzi) (UniProt P28593). In words: Inhibition of Trypanosoma cruzi trypanothione reductase assessed as reduction in NADPH consumption at 10 uM using 100 uM trypanothione disulfide as substrate by spectrophotometric method. An outline of the steps: as §1
Sequence of Trypanothione reductase (Trypanosoma cruzi) (P28593 whole entry, looked up): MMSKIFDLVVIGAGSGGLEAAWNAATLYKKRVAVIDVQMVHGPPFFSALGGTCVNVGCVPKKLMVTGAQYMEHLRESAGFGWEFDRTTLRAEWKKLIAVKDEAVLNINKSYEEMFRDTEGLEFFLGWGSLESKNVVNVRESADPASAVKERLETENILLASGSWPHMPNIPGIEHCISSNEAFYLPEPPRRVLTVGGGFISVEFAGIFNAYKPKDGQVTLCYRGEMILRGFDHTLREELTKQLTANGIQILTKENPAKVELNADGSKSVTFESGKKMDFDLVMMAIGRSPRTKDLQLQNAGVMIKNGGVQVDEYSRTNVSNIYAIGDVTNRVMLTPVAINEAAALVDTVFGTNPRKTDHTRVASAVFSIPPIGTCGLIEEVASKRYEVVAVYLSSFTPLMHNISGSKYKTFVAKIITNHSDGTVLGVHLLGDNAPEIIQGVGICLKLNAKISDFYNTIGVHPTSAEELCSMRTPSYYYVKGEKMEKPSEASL
For data set [9] the target is unchanged. In words: Inhibition of Trypanosoma cruzi trypanothione reductase assessed as reduction in NADPH consumption at 10 uM using 40 uM trypanothione disulfide as substrate by spectrophotometric method. A digest of the protocol: as §1
Data set [10] concerns Trypanosoma brucei brucei. Nature of the data set: Growth inhibition of Trypanosoma brucei brucei Lister 427 bloodstream forms at 5 uM by SYBR Green based assay relative to control. Format: functional. To be noted: read-out: GI.

Sequence of CYP3A4 (P08684 whole entry): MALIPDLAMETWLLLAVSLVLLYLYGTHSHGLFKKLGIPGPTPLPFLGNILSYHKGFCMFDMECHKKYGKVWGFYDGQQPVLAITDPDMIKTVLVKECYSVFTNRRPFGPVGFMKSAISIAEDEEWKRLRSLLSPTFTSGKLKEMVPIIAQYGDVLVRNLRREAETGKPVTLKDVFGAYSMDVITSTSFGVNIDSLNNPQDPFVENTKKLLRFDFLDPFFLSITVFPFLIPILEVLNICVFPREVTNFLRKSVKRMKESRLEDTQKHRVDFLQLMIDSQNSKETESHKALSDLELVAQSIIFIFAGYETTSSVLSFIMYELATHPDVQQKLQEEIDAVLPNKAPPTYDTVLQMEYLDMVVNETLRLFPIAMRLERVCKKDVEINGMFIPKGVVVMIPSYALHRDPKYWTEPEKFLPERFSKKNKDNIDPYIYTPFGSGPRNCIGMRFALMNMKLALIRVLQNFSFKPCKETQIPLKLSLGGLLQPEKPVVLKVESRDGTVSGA
Sequence of hERG (KCNH2) (Q12809 whole entry): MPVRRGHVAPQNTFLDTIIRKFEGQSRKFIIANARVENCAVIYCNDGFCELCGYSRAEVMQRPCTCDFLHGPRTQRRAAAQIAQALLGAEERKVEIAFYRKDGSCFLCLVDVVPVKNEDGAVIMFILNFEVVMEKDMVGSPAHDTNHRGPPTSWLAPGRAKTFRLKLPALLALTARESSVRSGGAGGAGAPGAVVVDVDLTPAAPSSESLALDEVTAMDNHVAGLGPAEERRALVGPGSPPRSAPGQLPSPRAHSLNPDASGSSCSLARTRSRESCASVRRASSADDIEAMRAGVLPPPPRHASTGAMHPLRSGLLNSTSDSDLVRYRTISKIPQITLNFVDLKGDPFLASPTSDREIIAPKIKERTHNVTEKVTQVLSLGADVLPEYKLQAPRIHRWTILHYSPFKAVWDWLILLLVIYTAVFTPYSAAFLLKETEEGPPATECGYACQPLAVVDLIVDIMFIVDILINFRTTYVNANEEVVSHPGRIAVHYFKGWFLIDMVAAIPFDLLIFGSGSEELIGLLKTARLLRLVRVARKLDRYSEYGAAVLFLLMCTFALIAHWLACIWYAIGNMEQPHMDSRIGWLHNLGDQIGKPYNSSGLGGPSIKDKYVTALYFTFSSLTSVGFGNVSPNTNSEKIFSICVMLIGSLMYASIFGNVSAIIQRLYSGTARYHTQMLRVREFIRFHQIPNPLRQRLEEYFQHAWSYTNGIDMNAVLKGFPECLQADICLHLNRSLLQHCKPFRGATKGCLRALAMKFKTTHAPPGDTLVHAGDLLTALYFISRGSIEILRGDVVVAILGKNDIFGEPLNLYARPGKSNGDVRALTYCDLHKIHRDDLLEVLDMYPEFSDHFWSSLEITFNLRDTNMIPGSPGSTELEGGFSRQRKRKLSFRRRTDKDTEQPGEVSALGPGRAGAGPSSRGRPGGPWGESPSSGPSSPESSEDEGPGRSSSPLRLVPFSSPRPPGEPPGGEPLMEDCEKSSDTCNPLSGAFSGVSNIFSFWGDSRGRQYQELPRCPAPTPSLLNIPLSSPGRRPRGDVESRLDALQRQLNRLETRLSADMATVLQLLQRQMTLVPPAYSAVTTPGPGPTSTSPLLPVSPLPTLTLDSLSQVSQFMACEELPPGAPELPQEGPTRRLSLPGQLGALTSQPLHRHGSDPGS
Sequence of CYP2D6 (P10635 whole entry): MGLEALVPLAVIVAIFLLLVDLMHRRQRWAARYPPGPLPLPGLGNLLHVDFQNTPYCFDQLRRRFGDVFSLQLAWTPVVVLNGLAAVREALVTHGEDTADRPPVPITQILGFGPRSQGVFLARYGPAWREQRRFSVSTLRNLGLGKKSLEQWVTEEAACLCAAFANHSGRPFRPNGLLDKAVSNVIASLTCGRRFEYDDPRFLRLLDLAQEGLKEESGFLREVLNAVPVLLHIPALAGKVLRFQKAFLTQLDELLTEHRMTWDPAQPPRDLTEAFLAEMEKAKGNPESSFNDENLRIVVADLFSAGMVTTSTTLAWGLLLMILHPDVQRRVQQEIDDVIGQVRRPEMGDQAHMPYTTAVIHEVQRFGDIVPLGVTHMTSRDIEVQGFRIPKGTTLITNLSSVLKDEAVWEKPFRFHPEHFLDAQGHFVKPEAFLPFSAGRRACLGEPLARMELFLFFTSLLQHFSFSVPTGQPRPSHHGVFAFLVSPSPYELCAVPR
Sequence of CYP2C9 (P11712 whole entry): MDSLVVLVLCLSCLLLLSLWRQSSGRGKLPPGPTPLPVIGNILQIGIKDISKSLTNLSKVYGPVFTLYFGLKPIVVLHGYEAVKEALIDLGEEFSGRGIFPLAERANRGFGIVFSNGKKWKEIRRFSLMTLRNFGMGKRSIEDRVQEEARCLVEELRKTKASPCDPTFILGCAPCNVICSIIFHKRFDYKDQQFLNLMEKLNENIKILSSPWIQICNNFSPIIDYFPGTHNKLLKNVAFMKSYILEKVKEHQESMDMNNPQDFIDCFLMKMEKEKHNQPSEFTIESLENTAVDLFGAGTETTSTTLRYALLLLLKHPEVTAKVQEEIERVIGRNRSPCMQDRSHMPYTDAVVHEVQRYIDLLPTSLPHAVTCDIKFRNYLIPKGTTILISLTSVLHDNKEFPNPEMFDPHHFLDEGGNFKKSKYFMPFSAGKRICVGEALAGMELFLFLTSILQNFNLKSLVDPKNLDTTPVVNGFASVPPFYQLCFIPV
Sequence of Trypanothione reductase (P28593 whole entry): as the sequence (P28593 whole entry, looked up) above

With `O=C1c2ccccc2C(=O)c2c1oc1c2c(=O)oc2ccccc21`, the inhibition in data set [1] was 18%; in data set [2], 19.1%; in data set [4] it was -0.4%; in data set [5] it was -6.44%. Moreover, the inhibition at 10 µM at hERG (KCNH2) is -20.3%; against CYP1A2, 48.2%; against CYP2C9, 32.4%; against CYP2C19 it was 46.1%; on CYP2D6 it was 71%; against CYP3A4 it was 14.8%. The viability at 10 µM in data set [3] worked out at 146%. In the data set with 786-0, the Activity is reported as 89.15%. The kinetic solubility in data set [6] and in [7] was 70 µM (≈ 22.1 µg/mL) throughout.
With `c1cc2cc(-c3ccc(C4(N5CCCC5)CCCCC4)s3)ccc2[nH]1`, on Trypanothione reductase, the Ki amounted to 4 µM.
On to `O=C1C=C(Oc2ccccc2)C(=O)c2ccccc21`, for which the inhibition entry with Trypanosoma brucei was “Active”. Also, the inhibition in data set [8] came out at 29%; in data set [9] it was 23%.
Turning to `CC(=O)Oc1cccc2c1C(=O)c1oc3c(c1C2=O)c(=O)oc1ccccc13`, the inhibition entry in the data set on Trypanosoma brucei was “inactive”. The inhibition turned out to be 35.2% in [1] and 41% in data set [2]. In addition, in [10], the inhibition of growth at 5 µM came out at 38%. Moreover, the inhibition at 10 µM on hERG (KCNH2) was 86.8%; against CYP1A2 it was 93.5%; at CYP2C9 it was 99.2%; against CYP2C19 it was 109%; against CYP2D6 it was 108%; at CYP3A4, 88.7%. Further, the viability at 10 µM in [3] was found to be 183%. Moreover, the Activity with 786-0 amounted to 90.52%. Besides, the kinetic solubility in [6] and in [7] was 35 µM (≈ 13.1 µg/mL) each time.

Broadly, the inhibition is the change of the read-out against control, counted positive when it falls. A word on the kinetic solubility: it is solubility judged after dilution from a stock solution rather than from solid. For orientation: Ki means a dissociation constant, usually derived from enzyme kinetics or from competition with a known ligand.
